Measured values from ChEMBL document CHEMBL4813946, “Discovery of novel 4-azaaryl-N-phenylpyrimidin-2-amine derivatives as potent and selective FLT3 inhibitors for acute myeloid leukaemia with FLT3 mutations” (Eur J Med Chem, 2021).
Calls of active or inactive are those of the source. The calls are words filed in the database; no cut-off is given here.

Experiments:
MV4-11 [1] = assay: Induction of apoptosis in human MV4-11 cells assessed as viable cells at 10 x GI50 concentration incubated for 48 hrs by annexin V-FITC and propidium iodide staining based flow cytometry (reference value: 91.87 %); assay type: functional
MV4-11 [2] = assay: Induction of apoptosis in human MV4-11 cells assessed as early apoptotic cells at 20 x GI50 concentration incubated for 24 hrs by annexin V-FITC and propidium iodide staining based flow cytometry (reference value: 2.12 %); assay type: functional
[3] = biological target: Receptor-type tyrosine-protein kinase FLT3 (Homo sapiens) (UniProt P36888); assay: Inhibition of FLT3-mediated signalling pathway in human MV4-11 cells assessed as inhibition of AKT phosphorylation upto 20 x GI50 concentration incubated for 6 hrs by western blot analysis; assay type: cell-based
Summary of the method: (§1)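 Cells lysed in phosphate lysis buffer with protease inhibitors and protein quantified. Western blots probed phospho and total STAT5, AKT, ERK, S6RP and eIF4E, plus full-length and cleaved PARP and caspase-3, with β-actin as loading control. At least two independent experiments.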

MV4-11 [4] = assay: Induction of apoptosis in human MV4-11 cells assessed as late apoptotic cells at 5 x GI50 concentration incubated for 48 hrs by annexin V-FITC and propidium iodide staining based flow cytometry (reference value: 6.59 %); assay type: functional
U-937 [5] = assay: Induction of apoptosis in human U937 cells assessed as early apoptotic cells at 1 x GI50 concentration incubated for 48 hrs by annexin V-FITC staining based flow cytometry (Rvb =2.78 %); assay type: functional
[6] = Antiproliferative activity against human MOLM-13 cells harboring FLT3-ITD mutant assessed as reduction in cell viability after 72 hrs by resazurin assay; assay type: functional; details: MOLM-13, 72 h
Summary of the method: (§2)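 Cells seeded and pre-incubated 24 h at 37 °C, 5% CO2, then given a five-fold dilution series of compound (from 10 mM DMSO stock) in medium, in triplicate. Resazurin added after 72 h exposure, 4 h in dark at 37 °C. Fluorescence read at 570/585 nm, normalised to DMSO vehicle. GI50 by non-linear regression; mean ± SD of at least two replicates.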

U-937 [7] = assay: Induction of apoptosis in human U937 cells assessed as viable cells at 1 x GI50 concentration incubated for 48 hrs by annexin V-FITC staining based flow cytometry (reference value: 86.25 %); assay type: functional
U-937 [8] = assay: Induction of apoptosis in human U937 cells assessed as necrotic cells at 20 x GI50 concentration incubated for 48 hrs by annexin V-FITC staining based flow cytometry (reference value: 1.16 %); assay type: functional
[9] = biological target: Receptor-type tyrosine-protein kinase FLT3 (Homo sapiens) (UniProt P36888); assay: Inhibition of FLT3-mediated signalling pathway in human U-937 cells assessed as inhibition of S6RP phosphorylation upto 20 x GI50 concentration incubated for 6 hrs by western blot analysis; assay type: cell-based; summary of the method: as §1
MV4-11 [10] = assay: Antiproliferative activity against human MV4-11 cells harboring FLT3-ITD mutant assessed as reduction in cell viability after 72 hrs by resazurin assay; assay type: functional; summary of the method: as §2
[11] = Inhibition of FLT3 Y591-V592insVDFREYEYD mutant (unknown origin) incubated for 120 mins by ADP-glo based luminescence assay; set-up: species or system Homo sapiens
U-937 [12] = assay: Induction of apoptosis in human U937 cells assessed as late apoptotic cells at 1 x GI50 concentration incubated for 48 hrs by annexin V-FITC staining based flow cytometry (reference value: 9.82 %); assay type: functional
MV4-11 [13] = assay: Antiproliferative activity against human MV4-11 cells incubated for 72 hrs by resazurin assay; assay type: functional; summary of the method: as §2
Jurkat = assay: Antiproliferative activity against human Jurkat cells harboring FLT3 knockout gene assessed as reduction in cell viability after 72 hrs by resazurin assay; assay type: functional; summary of the method: as §2
MV4-11 [14] = assay: Induction of apoptosis in human MV4-11 cells assessed as viable cells at 1 x GI50 concentration incubated for 48 hrs by annexin V-FITC and propidium iodide staining based flow cytometry (reference value: 91.87 %); assay type: functional
MV4-11 [15] = assay: Induction of apoptosis in human MV4-11 cells assessed as late apoptotic cells at 5 x GI50 concentration incubated for 24 hrs by annexin V-FITC and propidium iodide staining based flow cytometry (reference value: 12.45 %); assay type: functional
MV4-11 [16] = assay: Induction of apoptosis in human MV4-11 cells assessed as necrotic cells at 20 x GI50 concentration incubated for 48 hrs by annexin V-FITC and propidium iodide staining based flow cytometry (reference value: […] %); assay type: functional
U-937 [17] = assay: Induction of apoptosis in human U937 cells assessed as necrotic cells at 5 x GI50 concentration incubated for 24 hrs by annexin V-FITC and propidium iodide staining based flow cytometry (reference value: 1.10 %); assay type: functional
MV4-11 [18] = assay: Induction of apoptosis in human MV4-11 cells assessed as early apoptotic cells at 5 x GI50 concentration incubated for 24 hrs by annexin V-FITC and propidium iodide staining based flow cytometry (reference value: 2.12 %); assay type: functional
[19] = biological target: Receptor-type tyrosine-protein kinase FLT3 (Homo sapiens) (UniProt P36888); assay: Inhibition of FLT3-mediated signalling pathway in human MV4-11 cells assessed as inhibition of ERK phosphorylation upto 20 x GI50 concentration incubated for 6 hrs by western blot analysis; assay type: cell-based; summary of the method: as §1
MV4-11 [20] = assay: Induction of apoptosis in human MV4-11 cells assessed as early apoptotic cells at 10 x GI50 concentration incubated for 24 hrs by annexin V-FITC and propidium iodide staining based flow cytometry (reference value: 2.12 %); assay type: functional
MV4-11 [21] = assay: Induction of apoptosis in human MV4-11 cells assessed as necrotic cells at 10 x GI50 concentration incubated for 24 hrs by annexin V-FITC and propidium iodide staining based flow cytometry (reference value: 0.75 %); assay type: functional

Chain of Receptor-type tyrosine-protein kinase FLT3 (Homo sapiens) (P36888 whole entry): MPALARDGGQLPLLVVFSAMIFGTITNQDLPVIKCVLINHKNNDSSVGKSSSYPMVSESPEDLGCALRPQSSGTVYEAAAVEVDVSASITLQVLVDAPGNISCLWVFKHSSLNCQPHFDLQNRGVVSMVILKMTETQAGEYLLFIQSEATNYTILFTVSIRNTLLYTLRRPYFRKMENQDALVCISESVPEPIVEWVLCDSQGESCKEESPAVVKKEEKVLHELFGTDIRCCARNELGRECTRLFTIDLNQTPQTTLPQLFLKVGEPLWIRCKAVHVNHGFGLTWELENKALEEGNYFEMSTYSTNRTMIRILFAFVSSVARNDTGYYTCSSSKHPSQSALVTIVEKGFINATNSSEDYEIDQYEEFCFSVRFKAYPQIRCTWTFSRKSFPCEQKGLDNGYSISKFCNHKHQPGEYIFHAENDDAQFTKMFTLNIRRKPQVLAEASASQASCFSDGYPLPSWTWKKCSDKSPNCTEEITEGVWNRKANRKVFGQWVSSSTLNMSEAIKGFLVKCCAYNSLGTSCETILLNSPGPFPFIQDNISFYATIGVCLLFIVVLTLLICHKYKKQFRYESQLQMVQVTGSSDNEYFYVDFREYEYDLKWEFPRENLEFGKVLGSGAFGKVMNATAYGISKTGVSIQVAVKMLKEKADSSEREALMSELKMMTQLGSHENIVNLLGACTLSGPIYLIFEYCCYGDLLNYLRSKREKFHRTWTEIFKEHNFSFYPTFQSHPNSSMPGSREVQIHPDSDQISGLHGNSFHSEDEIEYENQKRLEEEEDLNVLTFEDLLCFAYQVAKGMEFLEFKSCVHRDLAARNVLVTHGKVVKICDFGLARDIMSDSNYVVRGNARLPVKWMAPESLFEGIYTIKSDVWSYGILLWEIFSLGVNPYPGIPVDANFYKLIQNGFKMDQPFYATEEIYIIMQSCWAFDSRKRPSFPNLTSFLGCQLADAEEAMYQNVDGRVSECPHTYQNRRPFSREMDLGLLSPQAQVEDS

Compound: CC(=O)N1CCN(c2ccc(Nc3nccc(-c4cn(C)c5ncccc45)n3)cc2)CC1
- Activity (MV4-11 [1]): 72.29%
- Activity (MV4-11 [2]): 3.51%
- inhibition [3]: Active
- Activity (MV4-11 [4]): 9.25%
- Activity (U-937 [5]): 2.21%
- GI50 [6]: 23 nM
- Activity (U-937 [7]): 87.16%
- Activity (U-937 [8]): 1.73%
- inhibition [9]: Active
- GI50 (MV4-11 [10]): 74 nM
- Ki [11]: 185 nM
- Activity (U-937 [12]): 9.22%
- GI50 (MV4-11 [13]): 74 nM
- GI50 (Jurkat): > 10000 nM
- Activity (MV4-11 [14]): 89.25%
- Activity (MV4-11 [15]): 16.42%
- Activity (MV4-11 [16]): 32.08%
- Activity (U-937 [17]): 1.7%
- Activity (MV4-11 [18]): 1.91%
- inhibition [19]: Active
- Activity (MV4-11 [20]): 2.54%
- Activity (MV4-11 [21]): 2.13%
